In ChEMBL document CHEMBL1773054, “Ethionamide boosters: synthesis, biological activity, and structure-activity relationships of a series of 1,2,4-oxadiazole EthR inhibitors” (J Med Chem, 2011):
In brackets after ≈: the same amount, converted by molar mass.

What was measured:
RAW264.7 [1] = assay: Inhibition of EthR in Mycobacterium tuberculosis H37Rv expressing GFP infected in mouse RAW264.7 cells assessed as potentiation of ethionamide-induced inhibition of intracellular bacterial growth after 5 days by microscopic analysis; type: cell-based
[2] = Inhibition of EthR in Mycobacterium tuberculosis H37Rv expressing GFP infected in mouse RAW264.7 cells assessed as concentration required to ethionamide-induced 50% inhibition of bacterial growth after 5 days by microscopic analysis; type: cell-based; conditions: RAW264.7, 120 h
Outline: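 Raw264.7 macrophages infected with M. tuberculosis H37Rv-GFP (MOI 1:1, 2 h, 37 °C, shaking); extracellular bacilli killed with amikacin 20 μM for 1 h. Cells added to wells holding ethionamide fixed at 0.1 μg/mL plus ten 2-fold dilutions of compound. Incubated 5 days at 37 °C, 5% CO2. Macrophages stained with SYTO 60, then imaged by automated confocal microscopy. Read-out is % infected cells. EC50 is the mean of two experiments.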

RAW264.7 [3] = assay: Cytotoxicity against mouse RAW264.7 cells at > 30 uM; type: cell-based
[4] = Half life in CD1 mouse liver microsomes by LC-MS-MS analysis; type: ADME, Microsome
Outline: (§1)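 Male CD-1 mouse liver microsomes (0.6 mg protein/mL), compound 1 μM with 1% methanol vehicle, 5 mM MgCl2, 1 mM NADP, 5 mM glucose-6-phosphate, 0.4 U/mL G6PDH, 50 mM potassium phosphate pH 7.4, 37 °C, duplicates.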

Liver = assay: (§2) Intrinsic clearance in CD1 mouse liver microsomes by LC-MS-MS analysis; type: ADME, Microsome; conditions: mouse, microsomes; outline: as §1
[5] = as §2; type: ADME, Microsome; conditions: CD1, mouse, liver microsomes; outline: as §1
[6] = target: HTH-type transcriptional regulator EthR (Mycobacterium tuberculosis, UniProt P9WMC1); assay: Inhibition of Mycobacterium tuberculosis EthR interaction to ethA promoter after 5 mins by surface plasmon resonance assay
HTH-type transcriptional regulator EthR, sequence (P9WMC1 whole entry): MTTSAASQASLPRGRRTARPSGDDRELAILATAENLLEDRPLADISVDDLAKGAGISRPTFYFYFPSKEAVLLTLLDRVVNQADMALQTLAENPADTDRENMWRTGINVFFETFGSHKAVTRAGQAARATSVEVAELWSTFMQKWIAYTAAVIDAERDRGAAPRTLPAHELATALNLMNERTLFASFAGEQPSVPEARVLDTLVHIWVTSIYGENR

[7] = Solubility of the compound at pH 7.4 after 24 hrs; type: physicochemical; conditions: buffer
Outline: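 A 10 mM DMSO solution was diluted into PBS pH 7.4 or methanol and shaken gently 24 h at room temperature. It was then centrifuged and passed through a 0.45 μm filter. Filtrate was diluted in methanol and read by LC-MS-MS. Solubility was taken from the PBS/methanol mass-signal area ratio.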

O=C(Cc1ccccn1)N1CCC(c2nc(-c3cccs3)no2)CC1
fold change (FC) (RAW264.7 [1]): 10 | EC50 [2]: > 5 µM

CC(C)C[C@H](N)C(=O)N1CCC(c2nc(-c3cccs3)no2)CC1
EC50 [2]: > 5 µM

O=C(Cc1cccc(Cl)c1)N1CCC(c2nc(-c3cccs3)no2)CC1
fold change (FC) (RAW264.7 [1]): 10 | EC50 [2]: > 5 µM

O=C(Cc1ccc(Cl)cc1)N1CCC(c2nc(-c3cccs3)no2)CC1
fold change (FC) (RAW264.7 [1]): 10 | EC50 [2]: 2.2 µM

COCC(=O)N1CCC(c2nc(-c3cccs3)no2)CC1
EC50 [2]: > 5 µM

COc1ccc(CC(=O)N2CCC(c3nc(-c4cccs4)no3)CC2)cc1
fold change (FC) (RAW264.7 [1]): 10 | EC50 [2]: > 5 µM

O=C(Cc1ccccc1F)N1CCC(c2nc(-c3cccs3)no2)CC1
fold change (FC) (RAW264.7 [1]): 10 | EC50 [2]: > 5 µM

O=C(CC1CCCC1)N1CCC(c2nc(-c3cccs3)no2)CC1
Activity (RAW264.7 [3]): Toxic | EC50 [2]: 0.4 µM

O=C(CCC(F)(C(F)(F)F)C(F)(F)F)N1CCC(c2nc(-c3cccs3)no2)CC1
EC50 [2]: > 5 µM

Cc1ccc(CC(=O)N2CCC(c3nc(-c4cccs4)no3)CC2)cc1
fold change (FC) (RAW264.7 [1]): 10 | EC50 [2]: > 5 µM

O=C(Cc1cccnc1)N1CCC(c2nc(-c3cccs3)no2)CC1
fold change (FC) (RAW264.7 [1]): 10 | EC50 [2]: > 5 µM

O=C(CCC1CCCCC1)N1CCC(c2nc(-c3cccs3)no2)CC1
EC50 [2]: 1.8 µM

O=C(O)CCC(=O)N1CCC(c2nc(-c3cccs3)no2)CC1
EC50 [2]: > 5 µM

O=C(CCC(F)(F)F)N1CCC(c2nc(-c3cccs3)no2)CC1
Activity (RAW264.7 [3]): Non-toxic | half-life [4]: 5 min | CL (Liver): 213 µL/min/mg | EC50 [2]: 0.1 µM

CCCC(=O)N1CCC(c2nc(-c3cccs3)no2)CC1
EC50 [2]: 2.1 µM

O=C(Cc1cccc(F)c1)N1CCC(c2nc(-c3cccs3)no2)CC1
fold change (FC) (RAW264.7 [1]): 10 | EC50 [2]: > 5 µM

O=C(Cc1ccc(C(F)(F)F)cc1)N1CCC(c2nc(-c3cccs3)no2)CC1
fold change (FC) (RAW264.7 [1]): 10 | EC50 [2]: > 5 µM

O=C(Cc1cccs1)N1CCC(c2nc(-c3cccs3)no2)CC1
half-life [4]: 3 min | microsomal CLint [5]: 412 µL/min/mg | EC50 [2]: 0.1 µM | IC50 [6]: 0.5 µM | solubility at 24 h [7]: 22 µg/mL (≈ 61.2 µM)

O=C(c1ccccc1)N1CCC(c2nc(-c3cccs3)no2)CC1
fold change (FC) (RAW264.7 [1]): 10 | EC50 [2]: > 5 µM

CC1CCC(CC(=O)N2CCC(c3nc(-c4cccs4)no3)CC2)CC1 (stereo unspecified)
EC50 [2]: > 5 µM

O=S(=O)(CCC(F)(F)F)N1CCC(c2nc(-c3cccs3)no2)CC1
EC50 [2]: > 5 µM

CC(CC(=O)N1CCC(c2nc(-c3cccs3)no2)CC1)C(F)(F)F (stereo unspecified)
EC50 [2]: > 5 µM

O=C(CC1CCCCC1)N1CCC(c2nc(-c3cccs3)no2)CC1
Activity (RAW264.7 [3]): Toxic | EC50 [2]: 0.3 µM

O=C(CCc1cccs1)N1CCC(c2nc(-c3cccs3)no2)CC1
fold change (FC) (RAW264.7 [1]): 10 | EC50 [2]: > 5 µM

CC(C)(C)CCC(=O)N1CCC(c2nc(-c3cccs3)no2)CC1
EC50 [2]: > 5 µM

O=C(NCC(F)(F)F)N1CCC(c2nc(-c3cccs3)no2)CC1
EC50 [2]: > 5 µM

CC(CC(F)(F)F)C(=O)N1CCC(c2nc(-c3cccs3)no2)CC1 (stereo unspecified)
EC50 [2]: > 5 µM

O=C(CCC(F)(F)F)N1CC[C@H](c2nc(-c3cccs3)no2)C1
EC50 [2]: 1.6 µM

CCC(=O)N1CCC(c2nc(-c3cccs3)no2)CC1
EC50 [2]: > 5 µM

CC(C)CC(O)C(=O)N1CCC(c2nc(-c3cccs3)no2)CC1 (stereo unspecified)
EC50 [2]: > 5 µM

CC(C)[C@H](N)C(=O)N1CCC(c2nc(-c3cccs3)no2)CC1
EC50 [2]: > 5 µM

COCCC(=O)N1CCC(c2nc(-c3cccs3)no2)CC1
EC50 [2]: > 5 µM

O=C(CC(O)C(F)(F)F)N1CCC(c2nc(-c3cccs3)no2)CC1 (stereo unspecified)
EC50 [2]: > 5 µM

O=C(Cc1ccccc1)N1CCC(c2nc(-c3cccs3)no2)CC1
fold change (FC) (RAW264.7 [1]): 10 | EC50 [2]: 2.1 µM | IC50 [6]: 5.6 µM

O=C(CCC(F)(F)F)N1CCC[C@@H](c2nc(-c3cccs3)no2)C1
EC50 [2]: > 5 µM

O=C(Cc1cccc(C(F)(F)F)c1)N1CCC(c2nc(-c3cccs3)no2)CC1
fold change (FC) (RAW264.7 [1]): 10 | EC50 [2]: > 5 µM

O=C(CCC(F)(F)F)NCCCc1nc(-c2cccs2)no1
EC50 [2]: > 5 µM

[N-]=[N+]=NCC(=O)N1CCC(c2nc(-c3cccs3)no2)CC1
EC50 [2]: 1.2 µM

O=C(Cc1ncc[nH]1)N1CCC(c2nc(-c3cccs3)no2)CC1
fold change (FC) (RAW264.7 [1]): 10 | EC50 [2]: > 5 µM

O=C(Cc1ccncc1)N1CCC(c2nc(-c3cccs3)no2)CC1
fold change (FC) (RAW264.7 [1]): 10 | EC50 [2]: > 5 µM

CC(C)CCC(=O)N1CCC(c2nc(-c3cccs3)no2)CC1
Activity (RAW264.7 [3]): Toxic | EC50 [2]: 0.1 µM

CC(C)NCC(O)COc1cccc2ccccc12 (stereo unspecified) [PROPRANOLOL]
half-life [4]: 13 min

O=C(CC(F)(F)F)N1CCC(c2nc(-c3cccs3)no2)CC1
EC50 [2]: 1.3 µM

O=C(CCC(F)(F)F)N1CC(c2nc(-c3cccs3)no2)C1
EC50 [2]: > 5 µM

CC(C)CC(=O)N1CCC(c2nc(-c3cccs3)no2)CC1
EC50 [2]: 2.5 µM

Cc1ccccc1CC(=O)N1CCC(c2nc(-c3cccs3)no2)CC1
fold change (FC) (RAW264.7 [1]): 10 | EC50 [2]: > 5 µM

COc1ccccc1CC(=O)N1CCC(c2nc(-c3cccs3)no2)CC1
fold change (FC) (RAW264.7 [1]): 10 | EC50 [2]: > 5 µM

O=C(Cc1ccc(F)cc1)N1CCC(c2nc(-c3cccs3)no2)CC1
fold change (FC) (RAW264.7 [1]): 10 | EC50 [2]: 0.8 µM

O=C(CCC(F)(F)F)N1CC[C@@H](c2nc(-c3cccs3)no2)C1
Activity (RAW264.7 [3]): Non-toxic | half-life [4]: 298 min | EC50 [2]: 0.4 µM | solubility at 24 h [7]: 80 µg/mL (≈ 232 µM)

CCCCC(=O)N1CCC(c2nc(-c3cccs3)no2)CC1
EC50 [2]: 1.1 µM

O=C(Cc1ccccc1Cl)N1CCC(c2nc(-c3cccs3)no2)CC1
fold change (FC) (RAW264.7 [1]): 10 | EC50 [2]: > 5 µM

Cc1cccc(CC(=O)N2CCC(c3nc(-c4cccs4)no3)CC2)c1
fold change (FC) (RAW264.7 [1]): 10 | EC50 [2]: > 5 µM

N#CCC(=O)N1CCC(c2nc(-c3cccs3)no2)CC1
half-life [4]: 91 min | microsomal CLint [5]: 11 µL/min/mg | EC50 [2]: 1.5 µM | solubility at 24 h [7]: 194 µg/mL (≈ 642 µM)

CC(C)(C)CC(=O)N1CCC(c2nc(-c3cccs3)no2)CC1
EC50 [2]: > 5 µM

O=C(Cc1ccccc1C(F)(F)F)N1CCC(c2nc(-c3cccs3)no2)CC1
fold change (FC) (RAW264.7 [1]): 10 | EC50 [2]: > 5 µM

CC(=O)N1CCC(c2nc(-c3cccs3)no2)CC1
EC50 [2]: > 5 µM

COc1cccc(CC(=O)N2CCC(c3nc(-c4cccs4)no3)CC2)c1
fold change (FC) (RAW264.7 [1]): 10 | EC50 [2]: > 5 µM

O=C(CCC(F)(F)F)N1CCC[C@H](c2nc(-c3cccs3)no2)C1
EC50 [2]: > 5 µM

O=C(CC1CC1)N1CCC(c2nc(-c3cccs3)no2)CC1
Activity (RAW264.7 [3]): Non-toxic | EC50 [2]: 0.2 µM | IC50 [6]: 1.1 µM | solubility at 24 h [7]: 64 µg/mL (≈ 202 µM)
